Results as given in ChEMBL document CHEMBL3414531, “Design, synthesis and biological evaluation of quinazoline derivatives as anti-trypanosomatid and anti-plasmodial agents” (Eur J Med Chem, 2015).
The source made the active and inactive calls. The calls are words filed in the database; no cut-off is given here.

Key:
Trypanosoma cruzi [1] = assay: Antimicrobial activity against bloodstream trypomastigote stage of Trypanosoma cruzi NINOA after 24 hrs by Brener method; type: functional
Trypanosoma cruzi [2] = assay: Antimicrobial activity against bloodstream trypomastigote stage of Trypanosoma cruzi INC-5 after 24 hrs by Brener method; type: functional; conditions: INC-5, 24 h
Leishmania mexicana [3] = assay: Antimicrobial activity against Leishmania mexicana MHOM/BZ/61/M379 after 24 hrs by haemocytometry; type: functional; conditions: MHOM/BZ/61/M379, 24 h
[4] = Cytotoxicity against African green monkey Vero cells after 24 hrs by MTT assay; type: cell-based; conditions: chlorocebus sabaeus
Method in brief: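 Confluent Vero cells were trypsinized and resuspended in MEM with 10% FBS, seeded in 96-well plates and held 24 h at 37 °C, 5% CO2. Compounds at various concentrations were added (DMSO control) for 24 h. MTT was added for 2 h, then SDS-HCl overnight at 24 °C. A540 was read and viability taken relative to control cells. Triplicate; CC50 derived.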

Plasmodium berghei [5] = assay: Antiplasmodial activity against Plasmodium berghei infected in CD1 mouse assessed as reduction in parasitemia at 50 mg/kg, po administered for 4 days measured on day 4 relative to vehicle-treated control; type: functional; set-up: scale not given: the % may be the effect or the level left
Method in brief: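 P. berghei ANKA was passaged ip (0.2 mL saline-diluted blood) through groups of female CD1 mice until infection stabilized. Four-day suppression test: oral 50 mg/kg every 24 h on days 0–4 post-inoculation (n = 5, in duplicate). Vehicle control was 0.2 mL gum arabic orally. Parasitemia was read from tail blood on day 4 and inhibition calculated against the control group. Survival time was also recorded.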

Plasmodium berghei [6] = assay: Antiplasmodial activity against Plasmodium berghei infected in CD1 mouse assessed as survival time at 50 mg/kg, po administered for 4 days measured on day 4 relative to vehicle-treated control; type: functional
Method in brief: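 P. berghei ANKA was passaged by ip injection of 0.2 mL saline-diluted blood from donor mice at about 30% parasitaemia until the infection was stable. In a 4-day suppression test, mice received 50 mg/kg orally every 24 h on days 0–4 post-inoculation (n = 5, in duplicate), with 0.2 mL Arabic gum orally as control. Survival time was recorded against untreated mice, and mice without parasitaemia on day 30 counted as cured.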

[7] = Antioxidant activity assessed as inhibition of ABTS free radical scavenging activity after 10 mins by spectrophotometry relative to control; type: physicochemical
Method in brief: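 ABTS (7 mM) and potassium persulfate (2.45 mM), final concentrations in water, mixed and kept in the dark at room temperature for 16 h to form ABTS radical cation. Diluted in water to A734 of 1.00. Compounds or Trolox standards added (final 0–20). Absorbance read 10 min after mixing. IC50 is 50% radical scavenging, relative uncertainty under five percent.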

Leishmania mexicana [8] = assay: Inhibition of DHFR in promastigote stage of Leishmania mexicana at 3 to 8 uM after 24 hrs in presence of folinic acid/folic acid/ferulic acid
Method in brief: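 L. mexicana MHOM/BZ/61/M379 promastigotes, 10^6 in log phase, were incubated with folinic acid, folic acid or ferulic acid at 20, 40, 60, 80 or 100. Cells were washed, resuspended in PBS and held 1 h at room temperature, then pelleted and resuspended in culture medium in 24-well plates. Compound was added and plates incubated 24 h. Percentage of living parasites was determined.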

Leishmania mexicana [9] = conditions: MHOM/BZ/61/M379

Molecule	LC50 (Trypanosoma cruzi [1]) [µM]	LC50 (Trypanosoma cruzi [2]) [µM]	LC50 (Leishmania mexicana [3]) [µM]	CC50 at 24 h [4] [µM]	Activity (Plasmodium berghei [5]) [%]	Survival (Plasmodium berghei [6]) [days]	IC50 [7] [µM]	inhibition (Leishmania mexicana [8])	LC50 (Leishmania mexicana [9]) [µM]
COc1ccc(CN(Cc2ccc(OC)cc2)c2ccc3nc(N)nc(N)c3c2)cc1	62.6	46.5	23.1	> 200	0	7	114		
Nc1nc(N)c2cc(NCc3ccc(OC(F)(F)F)cc3)ccc2n1	20.6	46.1	8.08	182	99.9	17	4.75	Active	
CN(C)CCCOc1ccc(CNc2ccc3nc(N)nc(N)c3c2)cc1	288	184	65.4	> 200	53.2	12	6.38		
O=C(Cn1ccnc1[N+](=O)[O-])NCc1ccccc1 [BENZNIDAZOLE]	780	690							
Nc1nc(N)c2cc(NCc3ccc4c(c3)OCCO4)ccc2n1	66.5	72.5	22.4	> 200	44.2	11	6.29		
COc1ccc(CNc2ccc3nc(N)nc(N)c3c2)cc1	32.7	155	14.6	147	98.5	18	5.72		
O=C1O[C@H]([C@@H](O)CO)C(O)=C1O [ASCORBIC ACID]							11.2		
VITAMIN E							14.8		
CC1CS(=O)(=O)CCN1/N=C/c1ccc([N+](=O)[O-])o1 (stereo not drawn) [NIFURTIMOX]				163					
COc1ccc(CNc2ccc3nc(NC(C)=O)nc(NC(C)=O)c3c2)cc1	197	509	250	156	89.3	6	7.04		
CCN(Cc1ccc(OC(F)(F)F)cc1)c1ccc2nc(N)nc(N)c2c1	6.28	43.8	3.06	> 200	100	>23	7.36	Active	
Nc1nc(N)c2cc(N(Cc3ccc(OC(F)(F)F)cc3)Cc3ccc(OC(F)(F)F)cc3)ccc2n1	35	29.2	4.93	> 200	21	14	33.9		
COc1ccc(CN(Cc2ccc(OC(F)(F)F)cc2)c2ccc3nc(N)nc(N)c3c2)cc1	17.8	40.7	8	> 200	95.2	21	24.5		
Nc1ccc2nc(N)nc(N)c2c1 [QUINAZOLINE-2,4,6-TRIAMINE]							6.78		
Cc1c(C)c2c(c(C)c1O)CCC(C)(C(=O)O)O2 (stereo not drawn) [TROLOX]							10.9		
CCN(CC)CCCC(C)Nc1ccnc2cc(Cl)ccc12 (stereo not drawn) [CHLOROQUINE]					100	>23			
CCc1nc(N)nc(N)c1-c1ccc(Cl)cc1 [PYRIMETHAMINE]				122	100	>23			
MEGLUMINE ANTIMONATE									183
